Most compounds without a hit are left out; they make up all but 3.7% or so of the library.
Kir21 block: inhibitors of mouse Kir2.1 inward-rectifier potassium channel; HEK293-Kir2.1, FluxOR thallium flux fluorescence; stronger effect = lower value; B-score at 10 µM; 0.85% of 310,000 active; AID 1672;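 active = fluorescence ratio B-score at or below minus 3 SD of library scores, with starting-brightness B-score within 2 SD, cut at about -4.2 in these data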;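 note: channel flux triggered by added potassium and thallium sulfate stimulus; B-score of peak minus minimum fluorescence over baseline after thallium stimulus; more negative B-score means stronger Kir2.1 block with less thallium influx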
KCNQ1 pot: potentiates or activates the human KCNQ1 potassium channel; P51787; CHO-K1 KCNQ1, thallium flux FluxOR fluorescence; stronger effect = higher value; B-score at 10 µM; 0.35% of 310,000 active;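 active = fluorescence ratio B-score, a plate-corrected score, at least three library SD, with initial intensity B-score within 5 SD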
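System: CHO-K1 cells stably expressing KCNQ1 / Medium: assay buffer for compound exposure, DMSO matched across wells / Reagent: thallium- and potassium-containing depolarizing buffer / Compound: one concentration, matched DMSO / Incubation: 20 min compound pretreatment at room temperature / Measured by: kinetic FluxOR fluorescence, 10 s baseline plus 110 s post-stimulus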
KCNQ1 block: blocks the human KCNQ1 potassium channel; P51787; CHO-K1 KCNQ1, FluxOR thallium flux fluorescence; stronger effect = higher value; B-score at 10 µM; 1.3% of 310,000 active;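 active = compounds whose thallium flux B-score, printed positive for inhibition, exceeds three library SD while starting fluorescence stays within three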;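 note: channel opened by potassium depolarization with thallium stimulus after 20 min compound exposure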
KCNK3 block: human KCNK3 channel inhibition, primary screen; 0.84% of 340,000 active; B-score at 10 µM; CHO-KCNK3 thallium flux, FluxOR fluorescence; stronger effect = lower value; AID 602410;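 active = B-score under library mean minus 4 SD, starting fluorescence ratio at most library mean plus 5 SD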;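 note: more negative B-score means stronger inhibition of thallium flux through KCNK3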
Target sequence (O14649 whole entry, looked up): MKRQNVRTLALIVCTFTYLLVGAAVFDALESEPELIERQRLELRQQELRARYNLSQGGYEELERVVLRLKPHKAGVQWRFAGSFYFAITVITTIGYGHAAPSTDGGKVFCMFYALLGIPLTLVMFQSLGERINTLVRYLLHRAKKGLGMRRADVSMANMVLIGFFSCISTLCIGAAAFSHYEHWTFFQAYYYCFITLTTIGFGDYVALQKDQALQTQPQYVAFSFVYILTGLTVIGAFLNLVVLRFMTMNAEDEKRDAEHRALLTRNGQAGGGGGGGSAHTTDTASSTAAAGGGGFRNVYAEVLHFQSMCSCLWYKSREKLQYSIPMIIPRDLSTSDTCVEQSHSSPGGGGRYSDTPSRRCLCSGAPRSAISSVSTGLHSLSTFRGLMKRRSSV
KCNK9 block: human KCNK9 channel inhibition; HEK293 KCNK9, FluxOR thallium flux fluorescence; stronger effect = lower value; B-score at 10 µM; 1.2% of 310,000 active; AID 488922;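 active = ratio B-score over 3 SD below the library mean, with starting fluorescence within 5 SD of its mean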;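 note: negative B-score means less thallium flux so channel inhibition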
hERG protect: compounds protecting human hERG from proarrhythmic drug block; Q12809; CHO-hERG, FluxOR thallium flux, dofetilide IC70 present; activation (rescue from dofetilide block), less the hit threshold, % at 10 µM; 0.51% of 310,000 active; AID 1511;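 active = activation above the mean of controls blocked by dofetilide plus 5 SD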;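 note: thallium influx through hERG after potassium depolarization seen as dye fluorescence rise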
KCNK9 inh conf: confirmation of human KCNK9 potassium channel inhibitors. shares compounds with KCNK9 block. HEK293 KCNK9 cells, FluxOR thallium flux fluorescence. inhibition, % at 10 µM. 43% of 4,900 active. AID 492992;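 active = thallium signal inhibited by more than 5 SD of the compound-free buffer control wells, on both duplicate plates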
Kir21 sel: mouse Kir2.1 off-target activity of KCNK9 modulators. shares compounds with KCNK9 block. Kir2.1 cells, FluxOR thallium flux fluorescence. inhibition, % at 10 µM. 4% of 4,900 active. AID 492993;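 active = thallium signal drop more than 5 SD beyond the mean of the no-compound control wells, seen in both duplicate plates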;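 note: signal is fluorescence rise after thallium addition divided by baseline fluorescence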
KCNK9 uninduced: non-induced cell nonspecific activity of KCNK9 modulators | shares compounds with KCNK9 block | non-induced KCNK9-HEK293, FluxOR thallium flux | inhibition, % at 10 µM | 40% of 4,900 active;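 active = thallium signal drop beyond 5 SD of the untreated control mean, on both duplicate plates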
Hits are given with their value; 0 = inactive; - = no result given.

SMILES	Kir21 block	KCNQ1 pot	KCNQ1 block	KCNK3 block	KCNK9 block	hERG protect	KCNK9 inh conf	Kir21 sel	KCNK9 uninduced
N#CCC(=O)N/N=C/c1c2ccccc2cc2ccccc12	0	0	0	0	0	0	-	-	-
CC(C)(C)NC(=O)C1CC(=O)N(CCc2ccc(F)cc2)C1 (stereo unspecified)	0	0	0	0	0	0	-	-	-
COc1ccc(CN(C(=O)c2oc3ccccc3c2C)C2CCS(=O)(=O)C2)cc1OC (stereo unspecified)	-	-	-	0	-	-	-	-	-
CCN1CCN(c2ccc(S(=O)(=O)N3CCCCC3)cc2NC(=O)CCNC(C)=O)CC1	-	-	-	0	-	-	-	-	-
C=CCc1ccc(O)c(-c2ccc(O)c(CC=C)c2)c1	0	0	0	0	-18	0	76%	0	42%
CC(C)[C@H](NC(=O)c1ccc(Cl)cc1)C(=O)OCC(=O)N1CCN(c2ccccc2)CC1	-	-	-	0	-	-	-	-	-
N#CC1=C(N)NC(SCc2ccccc2)=C(C#N)C12CCCCC2	0	0	0	0	0	0	-	-	-
COc1ccccc1CNC(=O)CSCc1cnn(-c2ccccc2)c1-n1cccc1	-5.8	0	0	0	0	0	0	0	0
CS(=O)(=O)N1CCN(C(=O)C2c3ccccc3Oc3ccccc32)CC1	0	0	0	0	0	0	-	-	-
Cc1ccc(C(CNC(=O)Nc2ccc(Cl)cc2)N2CCN(C)CC2)cc1 (stereo unspecified)	0	0	0	0	0	0	-	-	-
O=[N+]([O-])c1ccc(N/N=C\c2ccccc2OCc2ccccc2)cc1	0	0	0	0	0	0	-	-	-
CCOC(=O)C(C(C)=O)c1c(Br)c(O)c(O)c2c(C(=O)c3ccc(C)cc3)coc12 (stereo unspecified)	0	0	9	0	-15	0	70%	0	46%
COc1ccccc1NC(=S)NC(=O)C(C)(C)C	0	0	0	0	0	0	0	0	0
CCCCc1ccc(NC(=O)CN(C)CC(=O)Nc2ccccc2Cl)cc1	0	0	0	0	0	0	0	0	0
C=CCn1c(SCC)nc2sc3c(c2c1=O)CCc1ccccc1-3	0	0	0	0	0	0	-	-	-
CCOC(=O)c1c(NC(=O)c2ccco2)sc2c1CCCC2	0	0	0	0	0	0	-	-	-
C=CCSc1nc2sc3c(c2c(=O)n1CC)CCc1ccccc1-3	0	0	0	0	0	0	0	0	0
COCC1CCN(C(=O)c2cc(COc3ccc4c(c3)CCCC4)on2)C1 (stereo unspecified)	0	0	0	0	0	0	0	0	0
CCOC(=O)C1=C(C)NC(C)=C(C(=O)OCC)C1C(=O)OCC(=O)NCc1ccc(F)cc1	-	-	-	0	-	-	-	-	-
CCOC(=O)c1ccc(Nc2nc(N)c3cc(OC)c(OC)cc3n2)cc1	0	0	0	0	0	0	-	-	-
CC1(C)CC(=O)C2=C(C1)Nc1ccccc1NC2c1ccc([N+](=O)[O-])cc1 (stereo unspecified)	0	0	0	0	0	0	-	-	-
COc1ccc(-n2nc(C(=O)NCC(=O)N3CCC(C)CC3)c3ccccc3c2=O)cc1Cl	0	0	0	0	0	0	0	0	0
COc1ccc(-c2cc(=O)n(-c3ccc([N+](=O)[O-])cc3)[nH]2)cc1	0	0	0	0	0	0	0	0	0
Oc1ccc(Br)cc1CNc1cccc2cccnc12	0	0	0	0	-12.8	0	52.5%	0	40.0%
CCOC1(c2ccccc2)OC(=O)c2ccccc21 (stereo unspecified)	0	0	0	0	0	0	-	-	-
SMILES	Kir21 block	KCNQ1 pot	KCNQ1 block	KCNK3 block	KCNK9 block	hERG protect	KCNK9 inh conf	Kir21 sel	KCNK9 uninduced
Cc1nnsc1S(=O)(=O)Cc1ccccc1C(F)(F)F	0	0	0	0	0	0	-	-	-
COc1ccc(OC)c(/C=C2\SC(=S)N(NS(=O)(=O)c3ccc(C)cc3)C2=O)c1	0	0	0	0	0	0	0	0	0
Cc1ccc2c(CSc3nnnn3C)cc(=O)oc2c1	0	0	0	0	0	0	-	-	-
N#CC1(Nc2ccc3ccccc3c2)CCCC1	-	-	-	0	-	-	-	-	-
Cc1ccc2sc(N(CCN(C)C)C(=O)c3ccc4ccccc4c3)nc2c1C	0	0	0	0	0	0	0	0	0
COc1cnc(SCc2ccc(Cl)cc2Cl)nc1Cl	0	0	0	0	0	0	0	0	29.5%
Clc1cc(Br)ccc1OCCOCCOc1cccc2cccnc12	0	0	0	0	0	0	-	-	-
Cc1oc(-c2cccc(C(F)(F)F)c2)nc1CN1CCN(c2ccccn2)CC1	0	0	0	0	0	0	0	0	0
CCC1Nc2ncnc(N3CCCCC3)c2N(Cc2ccc(Br)cc2)C1=O (stereo unspecified)	0	0	0	0	-11	0	58%	0	30%
COc1cc(-c2nc(C(=O)NC3CCCCC3)cc3c2[nH]c2ccccc23)cc(OC)c1OC	0	0	0	0	0	0	-	-	-
COc1cccc(CN2CCN(Cc3cccc(Oc4ccccc4)c3)CC2)c1OC	0	0	0	0	0	0	0	0	0
CCOC(=O)c1c(S(=O)(=O)Nc2ccc(F)cc2Cl)c(C)n(C)c1C	0	0	0	0	0	0	-	-	-
NS(=O)(=O)c1ccc(NC(=O)c2cccc(Cl)c2)cc1	0	0	0	0	0	0	-	-	-
CCc1ccccc1NC(=O)/C(C#N)=C\c1ccc(Sc2ccccc2)o1	0	0	0	-9.4	-11	0	40%	0	49%
Cc1ccccc1NC(=S)NCc1ccc2[nH]c3c(c2c1)CCCC3	0	0	0	0	0	0	0	0	0
CC(C)Oc1cccc(C(=O)C2CCCN(C(=O)c3noc4c3CCCC4)C2)c1 (stereo unspecified)	0	0	0	0	0	0	0	0	0
O=C(Nc1ccccc1Cl)c1cccc(COc2cc(Cl)ccc2Cl)c1	0	0	0	0	-10.9	0	30.0%	0	0
CCCCCCCCCCCCN1[C@@H](CC(=O)O)c2cc(F)ccc2S1(=O)=O	0	0	0	0	0	0	0	0	0
COc1cc(OC)nc(Oc2cccc(C(F)(F)F)c2)n1	0	0	0	0	-10.3	0	48.0%	0	38.0%
